# Experimental data taken from ChEMBL document CHEMBL1152865, “Synthesis and antimycobacterial activities of novel 6-nitroquinolone-3-carboxylic acids” (Eur J Med Chem, 2009).
# System: Mycobacterium tuberculosis
# Test: Antibacterial activity against multidrug-resistant Mycobacterium tuberculosis by agar dilution method
# Type: functional
# Method in brief: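 Agar dilution in Middlebrook 7H11 agar supplemented with OADC, following an approach similar to NCCLS guidance. MIC determined in duplicate.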
row,SMILES,MIC
1,Cc1onc(-c2c(F)cccc2F)c1C(=O)N1CCN(c2cc3c(cc2[N+](=O)[O-])c(=O)c(C(=O)O)cn3C2CC2)CC1,2.69 µM
2,Cc1onc(-c2c(F)cccc2F)c1C(=O)N1CCN(c2cc3c(cc2[N+](=O)[O-])c(=O)c(C(=O)O)cn3C(C)(C)C)CC1,0.65 µM
3,O=C(O)c1cn(-c2ccc(F)cc2)c2cc(N3CCN(C(=O)C4COc5ccccc5O4)CC3)c([N+](=O)[O-])cc2c1=O (stereo not given),0.68 µM
4,O=C(O)c1cn2c(n1)CN(c1cc3c(cc1[N+](=O)[O-])c(=O)c(C(=O)O)cn3C1CC1)CC2,0.43 µM
5,O=C(O)c1cn(C2CC2)c2cc(N3CCN(Cc4ccc5c(c4)OCO5)CC3)c([N+](=O)[O-])cc2c1=O,0.16 µM
6,CC1CN(c2cc3c(cc2[N+](=O)[O-])c(=O)c(C(=O)O)cn3C2CC2)CC(C)O1 (stereo not given),4.03 µM
7,O=C(O)c1cn(-c2ccc(F)cc2)c2cc(N3CCN(Cc4ccc5c(c4)OCO5)CC3)c([N+](=O)[O-])cc2c1=O,0.71 µM
8,O=C(O)c1cn(C2CC2)c2cc(N3CCN(C(=O)c4ccco4)CC3)c([N+](=O)[O-])cc2c1=O,0.34 µM
9,CC1CN(c2cc3c(cc2[N+](=O)[O-])c(=O)c(C(=O)O)cn3-c2ccc(F)cc2)CC(C)O1 (stereo not given),1.77 µM
10,O=C(O)c1cn(C2CC2)c2cc(N3CCC(O)(c4ccc(Cl)cc4)CC3)c([N+](=O)[O-])cc2c1=O,0.39 µM
11,O=C(O)c1cn(C2CC2)c2cc(N3CCC(N4CCCCC4)CC3)c([N+](=O)[O-])cc2c1=O,0.43 µM
12,O=C(O)c1cn(C2CC2)c2cc(N3CCC4(CC3)OCCO4)c([N+](=O)[O-])cc2c1=O,1.88 µM
13,O=C(O)c1cn(C2CC2)c2cc(N3CCN(C(=O)C4COc5ccccc5O4)CC3)c([N+](=O)[O-])cc2c1=O (stereo not given),6.01 µM
14,CC(C)(C)n1cc(C(=O)O)c(=O)c2cc([N+](=O)[O-])c(N3CCN(Cc4ccc5c(c4)OCO5)CC3)cc21,1.53 µM
15,O=C(O)c1cn(C2CC2)c2cc(N3CCC(n4c(=O)[nH]c5cc(Cl)ccc54)CC3)c([N+](=O)[O-])cc2c1=O,2.97 µM
16,CC(C)(C)NC(=O)C1c2ccccc2CCN1c1cc2c(cc1[N+](=O)[O-])c(=O)c(C(=O)O)cn2C1CC1 (stereo not given),1.55 µM
17,CN1CCN(c2cc3c(cc2[N+](=O)[O-])c(=O)c(C(=O)O)cn3C2CC2)CC1c1ccccc1 (stereo not given),0.2 µM
18,CCN(CC)C(=O)C1CCCN(c2cc3c(cc2[N+](=O)[O-])c(=O)c(C(=O)O)cn3C2CC2)C1 (stereo not given),3.42 µM
19,COc1c(N2CCNC(C)C2)c(F)cc2c(=O)c(C(=O)O)cn(C3CC3)c12 (stereo not given) [GATIFLOXACIN],8.34 µM
20,NNC(=O)c1ccncc1 [ISONIAZID],45.6 µM
